GPR7 antag – blocks human GPR7 receptor signaling. inhibition, % at 4.4 µM. 290,000 tested, 1.1% active. P48145. GPR7-expressing cells, fluorescence antagonist assay; in the data active = inhibition above about 16%, passing the limit was not always enough;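 also: cells stimulated with the agonist NPW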
NS3 helicase inh – blocks Hepatitis C virus NS3 helicase unwinding; AID 1800; NS3 helicase DNA unwinding, Cy5 molecular beacon fluorescence; inhibition, % at 10.9 µM; 290,000 tested, 0.56% active;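 active = inhibition above the mean of all tested compounds plus 3 SD, set per campaign, cut at about 35% in these data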
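Material: hepatitis C virus NS3 helicase domain fragment enzyme; measured by: Cy5 fluorescence, 0 and 60 min reads; control set: DMSO and thioflavine S; incubation: 60 min unwinding reaction at 25 °C after ATP addition; read-out basis: % inhibition from 60/0 min fluorescence ratio, DMSO 0%, thioflavine S 100%; repeats: singlicate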
EBV gp42 inh – inhibitors of Epstein-Barr virus glycoprotein 42 | Fluorescence polarization binding assay, mP read-out | inhibition, % (tested at 21.74 µM) | 220,000 tested, 0.42% active | AID 1085; in the data active = inhibition above about 50%
Target sequence (Q1HVG2 whole entry, looked up): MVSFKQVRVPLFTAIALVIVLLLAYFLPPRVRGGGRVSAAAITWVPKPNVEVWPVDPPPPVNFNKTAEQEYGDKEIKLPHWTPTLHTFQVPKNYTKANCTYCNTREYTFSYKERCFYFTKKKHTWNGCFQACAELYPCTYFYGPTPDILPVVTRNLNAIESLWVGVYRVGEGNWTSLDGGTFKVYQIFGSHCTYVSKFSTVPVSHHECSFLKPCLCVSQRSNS
EBNA-1 inhibitor – blocks EBNA-1 binding to DNA | inhibition, % at 14.8 µM | EBNA-1 DNA binding, fluorescence polarization | 300,000 tested, 0.34% active; in the data active = inhibition above about 28%
ZTA DNA inh – ZTA (EBV) inhibition in EBNA-1 counter-screen; P03206; ZTA-DNA binding, fluorescence polarization; inhibition, % at 11 µM; 320,000 tested, 0.15% active; AID 2234; in the data active = inhibition above about 33%
Target sequence (P03206 whole entry, looked up): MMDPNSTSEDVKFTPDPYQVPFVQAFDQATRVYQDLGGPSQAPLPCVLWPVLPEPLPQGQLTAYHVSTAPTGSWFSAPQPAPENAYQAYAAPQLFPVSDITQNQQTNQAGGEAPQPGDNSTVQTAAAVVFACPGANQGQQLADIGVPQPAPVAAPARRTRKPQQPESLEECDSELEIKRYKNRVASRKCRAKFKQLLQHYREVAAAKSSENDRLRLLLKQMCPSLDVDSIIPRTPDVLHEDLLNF
core dimer inh – HCV core protein dimerization inhibition | inhibition, % at 5 µM | 300,000 tested, 0.33% active | TR-FRET GST/Flag-core106 dimerization, 1536-well;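 active = inhibition above the mean of all tested compounds plus 3 SD, set per screening campaign, cut at about 45% in these data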
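Assay system: Tagged HCV core106 pair (GST and Flag) | Buffer or medium: KF-containing HEPES buffer, pH 7.45, DTT, CHAPS, BSA | Also added: Eu donor and XL665 acceptor anti-tag antibodies | Dosing: One concentration, 5 µM, in 0.5% DMSO | Timing: 4 h at 22.5 °C | Technique: TR-FRET 671 and 617 nm emission | Repeats: Singlicate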
GPR7 antag conf – confirmation of human GPR7 antagonists | AID 1952 | GPR7-expressing cells, calcium fluorescence antagonist mode | inhibition, % at 4.4 µM | 2,400 tested, 52% active | shares compounds with GPR7 antag; in the data active = inhibition above about 24%;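 also: stimulated with the GPR7 agonist NPW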
MCHR1 antagonist – MCHR1 (human) antagonism in GPR7 counter-screen; inhibition, % at 4.4 µM; 2,400 tested, 62% active; MCHR1-expressing cells, fluorescence antagonist assay; shares compounds with GPR7 antag; in the data active = inhibition above about 22%
A number is an active result; n = inactive; x = not tested or not shown. Compounds with a hit are over-represented: about 2.3% of the library has one in this group of screens.

SMILES	GPR7 antag	NS3 helicase inh	EBV gp42 inh	EBNA-1 inhibitor	ZTA DNA inh	core dimer inh	GPR7 antag conf	MCHR1 antagonist
O=C(Nc1ccccc1)c1ccc(CN2CCc3ccccc3C2)cc1	n	n	n	n	n	n	x	x
N=c1n(CCO)c2ccccc2n1CCOc1ccc(Cl)cc1Cl	31	n	n	n	n	n	58	43
CCCCCCCN1C(Nc2ccccc2)=NC[C@@H]1Cc1ccccc1	50	n	x	n	n	n	48	48
CC(=O)c1cc(CN2CCN(C3CCN(C(C)C)CC3)C(CCO)C2)cs1 (centres undefined)	n	n	n	n	n	n	x	x
CCN(CC(=O)Nc1cc(Cl)ccc1C)C(=O)CCOc1ccc(C)cc1	x	x	x	n	n	n	x	x
CNC(=O)C(=O)NCCN1CCN(S(=O)(=O)c2ccc3ccccc3c2)CC1	n	n	x	x	x	x	x	x
COc1ccc(S(=O)(=O)N2CCNC(=O)CC2)cc1	n	n	x	n	n	n	x	x
CCOC(=O)c1c(S(=O)(=O)NCC(=O)Nc2ccc(F)cc2)c(C)n(C)c1C	n	n	x	n	n	n	x	x
Cc1nn(Cc2ccc(F)cc2)c(C)c1NC(=O)c1cnn2c1NC(c1ccccc1)CC2C(F)(F)F (centres undefined)	23	n	n	n	n	n	n	n
CN1CCN(C(=O)CN(c2ccccc2)S(=O)(=O)N(C)C)CC1	n	n	n	n	n	n	x	x
CCCCCCN1C=CC(=C/C=C(\C#N)C(=O)OCC)C=C1	30	n	n	n	n	n	47	64
CCN(C(=O)C(C)N1C(=O)/C(=C/c2ccco2)SC1=S)C1CCS(=O)(=O)C1 (centres undefined)	n	n	x	n	n	n	x	x
FC(F)(F)c1ccc(C2Nc3cccc4cccc(c34)N2)cc1	n	n	n	x	x	x	x	x
CCN(C(=O)c1cc2c(s1)-c1ccccc1OC2)c1cc(OC)ccc1OC	31.5	n	x	n	n	n	49.7	55.5
CCC(Oc1ccccc1)C(=O)Nc1ccc(S(=O)(=O)NCC2CCCO2)cc1 (centres undefined)	23	n	n	n	n	n	n	34
O=C(COC(=O)CCc1c[nH]c2ccccc12)Nc1ccc([N+](=O)[O-])cc1	26.1	n	n	n	n	n	48.8	40.8
COC(=O)CSc1nc2ccc(NC(=O)CSc3nnnn3Cc3ccccc3)cc2s1	37	n	n	n	n	n	64	55
O=C(NC1CCCCC1)C(c1cccs1)N(Cc1cccs1)C(=O)c1ccco1 (centres undefined)	25	n	n	n	n	n	n	27
Cc1ccc(COn2c(-c3ccc(Cl)cc3)nc3ccc([N+](=O)[O-])cc32)cc1	n	n	n	n	n	n	x	x
CCN(Cc1cccs1)C(=O)CN1C(=O)NC(c2ccccc2)(c2ccccc2)C1=O	x	x	x	x	n	x	x	x
S=C(NCc1ccc(Cl)cc1)NC1CCN(Cc2ccccc2)CC1	25	n	n	n	n	n	40	64
O=C1c2cccc(OCC(=O)N3CCCc4ccccc43)c2CCN1Cc1ccc(F)cc1	28	n	n	n	n	n	41	77
CCOC(=O)C1(CC2CCCCO2)CCN(Cc2cn[nH]c2-c2cccc(F)c2)CC1 (centres undefined)	n	n	n	n	n	n	x	x
COc1ccc(-c2nc(SCC(=O)NC3CCCCC3)n[nH]2)cc1	23	n	x	x	x	x	n	35
CC(=O)c1ccc(-n2nnnc2SCC(=O)N2CCc3ccccc3C2)cc1	29	n	n	x	x	x	n	n
SMILES	GPR7 antag	NS3 helicase inh	EBV gp42 inh	EBNA-1 inhibitor	ZTA DNA inh	core dimer inh	GPR7 antag conf	MCHR1 antagonist
CCOC(=O)CC(NC(=O)Cn1nnc(-c2ccccc2F)n1)c1ccc(OC)cc1 (centres undefined)	n	n	n	n	n	n	x	x
Cc1ccc(/C=C2\SC(=S)N(C3CCS(=O)(=O)C3)C2=O)cc1 (centres undefined)	n	n	n	n	n	n	x	x
Cc1nc2ccc(NS(=O)(=O)c3ccc(C)c(C)c3)cc2s1	n	n	n	n	n	n	x	x
Cc1ccc(C)c(N2CCN(CCCNC(=O)Cn3cccc3C(=O)c3ccccc3C)CC2)c1	28	n	n	n	n	n	36	65
Cc1cccc(C(=O)Nc2ccc(C(=O)/C=C/c3cccnc3)cc2)c1	n	n	n	n	n	n	x	x
O=C(O)c1ccc(CN2C(=O)c3ccc(Oc4ccc([N+](=O)[O-])cc4)cc3C2=O)cc1	39.2	n	x	n	n	n	n	n
CCOC(=O)C(C)On1c(-c2ccc(Cl)cc2)nc2ccc([N+](=O)[O-])cc21 (centres undefined)	26.4	n	n	n	n	n	34.5	51.5
COc1ccc(OCCn2c(=N)n(CCO)c3ccccc32)cc1	n	n	n	n	n	n	x	x
c1ccc2c(-c3ccncc3)c[nH]c2c1	23.4	n	n	n	n	n	n	n
CC(=O)Nc1ccc(NC(=O)C(Cc2ccccc2)NC(=O)C2CCC(C)CC2)cc1 (centres undefined)	n	n	n	n	n	n	x	x
Cc1ccc(OCC(O)Cn2c(=N)n(CCN3CCCCC3)c3ccccc32)cc1 (centres undefined)	28	n	n	n	n	n	41	39
Cc1cccc(C)c1N(CC(O)Cn1c2ccccc2c2ccccc21)S(C)(=O)=O (centres undefined)	28.9	n	n	n	n	n	37.4	36.4
CSc1nc(C)c2c(n1)N(c1ccc(F)cc1)CC2	n	n	n	n	n	n	x	x
CCOc1ccc(/C=C/C(=O)Nc2ccccc2C(F)(F)F)cc1	n	n	n	n	n	n	x	x
Cc1ccc(S(=O)(=O)NCCCNc2ccc([N+](=O)[O-])cc2)cc1	41.2	n	n	n	n	n	45.3	70.7
CCN(CC)C(=O)CN1C(=O)/C(=C/c2ccccc2)SC1=S	n	n	n	n	n	n	x	x
COCCCn1c(SCC(=O)NNC(=O)c2cccc(O)c2)nnc1-c1ccncc1	n	n	n	n	n	n	x	x
O=C(C1CCCCC1)N1CCN=C1SCc1cccc([N+](=O)[O-])c1	48.0	n	n	n	n	n	n	n
OCCC1CN(Cc2cccc3nonc23)CCN1Cc1ccsc1 (centres undefined)	n	n	n	n	n	n	x	x
CCN(CC(=O)Nc1cc(Cl)ccc1C)c1ncnc2sc(C)c(C)c12	22.8	n	n	n	n	n	n	44.5
Cc1cc(C[n+]2cc(Cl)ccc2N)c2ncccc2c1	23	n	n	n	n	n	29	24
CC1(C(=O)OCC(=O)c2c[nH]c3ccccc23)CC1(Cl)Cl (centres undefined)	n	n	n	n	n	n	x	x

Source: PubChem (several laboratories)
